Data on two compounds can be found in PubChem BioAssay AID2527 (Broad Institute, 2010).

In this assay the test system is platelets, A23187-induced P-selectin, flow cytometry. As to the kind of experiment: inhibitors of A23187-stimulated platelet P-selectin exposure, confirmation, selectivity assay, cell-based, fluorescence, flow cytometry, platelets (AID 2527). To be noted: at 30 µM; hits give high values. The method, boiled down: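 Assay system: stimulated platelets. Dosing: 30 µM, one dose. Schedule: 20 min compound, 15 min A23187, 20 min stain. Technique: flow cytometry, PE anti-P-selectin.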
On the technique in general: Flow cytometry measures light scatter and fluorescence of single cells or particles in a stream.

Active and inactive are the calls of the source.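 The calls were made as follows: active = at 30 µM dose, two-repeat average suppression of induced P-selectin signal exceeds 50%; inactive = average suppression 50% or lower.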

The inhibition is the percentage by which the read-out fell short of the control. As for `CCCC(=O)Nc1cccc(NC(=O)c2ccccc2Br)c1`, the inhibition is 3.45% (inactive). As for `O=C(Nc1cccc(NC(=O)c2ccccc2Cl)c1)c1ccco1`, the figure is 5.95% (inactive).
